pIC50: −log10 of the molar value.
How the values were obtained:
A549 = assay: Cytotoxicity against c-Met-dependent human A549 cells assessed as growth inhibition after 72 hrs by MTT assay; conditions: A549, 72 h
MKN-45 = assay: Cytotoxicity against c-Met-dependent human MKN45 cells assessed as growth inhibition after 72 hrs by MTT assay; conditions: MKN-45, 72 h
[1] = Cytotoxicity against c-Met-independent human H460 cells assessed as growth inhibition after 72 hrs by MTT assay; conditions: NCI-H460, 72 h
HT-29 = assay: Cytotoxicity against c-Met-dependent human HT-29 cells assessed as growth inhibition after 72 hrs by MTT assay; conditions: HT-29, 72 h
[2] = Cytotoxicity against c-Met-dependent human U87MG cells assessed as growth inhibition after 72 hrs by MTT assay; type: functional, cell-based, U-87MG ATCC; conditions: U-87 MG
Outline: (§1)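 Cells grown in MEM with 10% FBS. About 4×10³ cells/well were seeded and incubated 24 h at 37 °C, 5% CO₂, then exposed to compound for 72 h. MTT was added (terminal 5 µg/mL) for 4 h at 37 °C, and formazan was dissolved in DMSO. IC50 is the mean of three determinations.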

SMMC-7721 = assay: Cytotoxicity against c-Met-dependent human SMMC7721 cells assessed as growth inhibition after 72 hrs by MTT assay; type: functional, cell-based; conditions: SMMC-7721, 72 h; outline: as §1

Structure (SMILES) | pIC50 (A549) | pIC50 (MKN-45) | pIC50 [1] | pIC50 (HT-29) | pIC50 [2] | pIC50 (SMMC-7721)
COc1cc2c(Oc3ccc(NC(=O)c4nn(-c5ccc(F)cc5Br)c5ccccc5c4=O)cc3F)ccnc2cc1OCCCN1CCCC1 | 5.99 | 5.76 | 5.44 | 5.54 | – | –
COc1cc2c(Oc3ccc(NC(=O)c4nn(-c5ccccc5)c5ccccc5c4=O)cc3F)ccnc2cc1OCCCN1CCOCC1 | 6.24 | 6.02 | 6.16 | 5.93 | 5.84 | 5.95
COc1cc2c(Oc3ccc(NC(=O)c4nn(-c5ccccc5Cl)c5ccccc5c4=O)cc3F)ccnc2cc1OCCCN1CCOCC1 | 7.52 | 8.00 | 8.00 | 6.62 | 5.77 | 6.04
COc1cc2c(Oc3ccc(NC(=O)c4nn(-c5ccccc5C(F)(F)F)c5ccccc5c4=O)cc3F)ccnc2cc1OCCCN1CCOCC1 | 7.22 | 7.70 | 7.10 | 6.29 | 5.83 | 6.08
COc1cc2c(Oc3ccc(NC(=O)c4nn(-c5ccccc5OC(F)(F)F)c5ccccc5c4=O)cc3F)ccnc2cc1OCCCN1CCOCC1 | 6.32 | 6.12 | 6.21 | 5.95 | 5.98 | –
COc1cc2c(Oc3ccc(NC(=O)c4nn(-c5ccc(C)cc5)c5ccccc5c4=O)cc3F)ccnc2cc1OCCCN1CCOCC1 | 5.96 | 6.17 | 5.68 | 5.49 | 5.71 | –
COc1cc2c(Oc3ccc(NC(=O)c4nn(-c5cc(C)ccc5C)c5ccccc5c4=O)cc3F)ccnc2cc1OCCCN1CCOCC1 | 6.12 | 7.52 | 6.23 | 5.94 | 5.87 | –
COc1cc2c(Oc3ccc(NC(=O)c4nn(-c5ccccc5F)c5cc(F)ccc5c4=O)cc3F)ccnc2cc1OCCCN1CCCCC1 | 5.49 | 5.55 | 5.48 | 5.29 | – | –
COc1cc2c(Oc3ccc(NC(=O)c4nn(-c5ccccc5Cl)c5cc(F)ccc5c4=O)cc3F)ccnc2cc1OCCCN1CCCCC1 | 5.74 | 5.79 | 5.82 | 5.61 | – | –
COc1cc2c(Oc3ccc(NC(=O)c4nn(-c5ccccc5F)c5cc(F)ccc5c4=O)cc3F)ccnc2cc1OCCCN1CCOCC1 | 5.69 | 5.81 | 5.65 | 5.53 | – | –
COc1cc2c(Oc3ccc(NC(=O)c4nn(-c5ccccc5Cl)c5cc(F)ccc5c4=O)cc3F)ccnc2cc1OCCCN1CCC(C)CC1 | 5.98 | 5.81 | 5.90 | 5.86 | – | –
COc1cc2c(Oc3ccc(NC(=O)c4nn(-c5ccc(Cl)cc5Cl)c5ccccc5c4=O)cc3F)ccnc2cc1OCCCN1CCCCC1 | 6.33 | 6.23 | 5.99 | 6.00 | – | –
COc1cc2c(Oc3ccc(NC(=O)c4nn(-c5c(Cl)cccc5Cl)c5ccccc5c4=O)cc3F)ccnc2cc1OCCCN1CCCCC1 | 6.39 | 6.41 | 6.11 | 5.94 | 5.87 | –
COc1cc2c(Oc3ccc(NC(=O)c4nn(-c5ccc(C)cc5C)c5ccccc5c4=O)cc3F)ccnc2cc1OCCCN1CCCCC1 | 5.89 | 5.73 | 5.80 | 5.45 | – | –
COc1cc2c(Oc3ccc(NC(=O)c4nn(-c5ccccc5F)c5ccccc5c4=O)cc3F)ccnc2cc1OCCCN1CCC(C)CC1 | 6.48 | 6.24 | 6.54 | 6.11 | 5.92 | 6.02
COc1cc2c(Oc3ccc(NC(=O)c4nn(-c5ccccc5Br)c5ccccc5c4=O)cc3F)ccnc2cc1OCCCN1CCC(C)CC1 | 6.46 | 6.55 | 6.08 | 5.87 | 5.67 | –
COc1cc2c(Oc3ccc(NC(=O)c4nn(-c5cccc(C(F)(F)F)c5)c5ccccc5c4=O)cc3F)ccnc2cc1OCCCN1CCC(C)CC1 | 6.68 | 6.80 | 6.26 | 5.99 | 6.14 | –
COc1cc2c(Oc3ccc(NC(=O)c4nn(-c5ccc(F)cc5)c5ccccc5c4=O)cc3F)ccnc2cc1OCCCN1CCC(C)CC1 | 6.82 | 6.77 | 6.05 | 6.34 | 5.95 | 6.03
COc1cc2c(Oc3ccc(NC(=O)c4nn(-c5ccc(C)cc5)c5ccccc5c4=O)cc3F)ccnc2cc1OCCCN1CCC(C)CC1 | 5.98 | 5.91 | 5.70 | 5.55 | – | –
COc1cc2c(Oc3ccc(NC(=O)c4nn(-c5c(Cl)cccc5Cl)c5ccccc5c4=O)cc3F)ccnc2cc1OCCCN1CCC(C)CC1 | 6.40 | 6.44 | 6.19 | 6.04 | 5.98 | 6.09
COc1cc2c(Oc3ccc(NC(=O)c4nn(-c5cccc(C(F)(F)F)c5)c5ccccc5c4=O)cc3F)ccnc2cc1OCCCN1CCCC1 | 6.52 | 6.72 | 5.98 | 6.11 | 6.07 | 6.20
COc1cc2c(Oc3ccc(NC(=O)c4nn(-c5ccc(F)c(F)c5)c5ccccc5c4=O)cc3F)ccnc2cc1OCCCN1CCCC1 | 6.59 | 6.46 | 6.19 | 5.95 | 5.97 | 6.23
COc1cc2c(Oc3ccc(NC(=O)c4nn(-c5c(Cl)cccc5Cl)c5ccccc5c4=O)cc3F)ccnc2cc1OCCCN1CCCC1 | 6.46 | 6.46 | 6.43 | 5.98 | 5.90 | 6.08
COc1cc2c(Oc3ccc(NC(=O)c4nn(-c5cc(C(F)(F)F)ccc5Cl)c5ccccc5c4=O)cc3F)ccnc2cc1OCCCN1CCCC1 | 6.70 | 6.77 | 6.21 | 5.95 | 5.85 | –
COc1cc2c(Oc3ccc(NC(=O)c4nn(-c5cc(C)ccc5C)c5ccccc5c4=O)cc3F)ccnc2cc1OCCCN1CCCC1 | 5.94 | 6.38 | 5.69 | 5.52 | 5.61 | –
COc1cc2c(Oc3ccc(NC(=O)c4nn(-c5ccccc5Cl)c5ccccc5c4=O)cc3F)ccnc2cc1OCCCN1CCCCC1 | 7.37 | 7.30 | 7.14 | 6.59 | 6.31 | 6.38
COc1cc2c(Oc3ccc(NC(=O)c4nn(-c5ccccc5C(F)(F)F)c5ccccc5c4=O)cc3F)ccnc2cc1OCCCN1CCCCC1 | 7.26 | 7.57 | 7.09 | 6.25 | 5.94 | 5.87
COc1cc2c(Oc3ccc(NC(=O)c4nn(-c5cccc(F)c5)c5ccccc5c4=O)cc3F)ccnc2cc1OCCCN1CCCCC1 | 6.96 | 6.85 | 6.04 | 5.73 | 5.61 | 5.69
COc1cc2c(Oc3ccc(NC(=O)c4nn(-c5ccc(Br)cc5)c5ccccc5c4=O)cc3F)ccnc2cc1OCCCN1CCCCC1 | 6.28 | 6.35 | 6.40 | 5.94 | 5.80 | 6.08
